According to ChEMBL document CHEMBL4513216, “Probing the Open Global Health Chemical Diversity Library for Multistage-Active Starting Points for Next-Generation Antimalarials” (ACS Infect Dis, 2020):

Experiment: Toxicity liver stage against HepG2, at 10uM
Type: cell-based
Set-up: test concentration 10 uM, cell line HepG2-A16-CD81EGFP
Conditions: human, HepG2-A16-CD81EGFP cells; read-out: INHIBITION
In short: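 Uninfected HepG2-A16-CD81EGFP cells, 3 × 10^3 per well, 1536-well, plated on prespotted compound at 10 μM final, parasite-free screening media added to match infected plates; puromycin 10 μM positive, DMSO 0.5% negative; run in parallel with 48 h PbLuc assay at 37 °C, 5% CO2; viability by CellTiter-Glo luminescence, normalized to controls.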

Row | Structure (SMILES) | cytotoxicity at 10 µM [%]
1 | Cc1cccc(CN2CCN3C[C@H](Oc4cncnc4)C[C@H]3C2)n1 | -91.9
2 | NCC1(CN2CCOCC2)CCCCC1 | 3.23
3 | c1cnc(-c2nc(CN3CCOC(Cn4cncn4)C3)cs2)nc1 (stereo unspecified) | -15.2
4 | NS(=O)(=O)c1cccnc1Nc1c(Cl)cccc1Cl | -11.8
5 | CN(C)C(CNC(=O)c1cc2c([nH]c1=O)CCCC2=O)c1ccsc1 (stereo unspecified) | -1.96
6 | Cn1cc(NC(=O)Cc2ccccc2Br)cc1C(N)=O | -1
7 | CC(=O)N1CCN(c2nc3c(cnn3C(C)(C)C)c(=O)[nH]2)CC1 | -17.9
8 | COCC(C)NC(=O)N(C)Cc1cc(C)on1 (stereo unspecified) | 6.27
9 | Cc1ccc(S(=O)(=O)N(C)CC(C)O)c(F)c1 (stereo unspecified) | -11.4
10 | Fc1cccc(CNCC2Cn3nncc3CO2)c1 (stereo unspecified) | 10.9
11 | O=C1NCCCCC1NC(=O)N1CCCc2ccccc21 (stereo unspecified) | -3.49
12 | Cc1cc(C)nc(Nc2cc(C)nc(C3CCN(C(=O)CO)C3)n2)n1 (stereo unspecified) | 5.34
13 | CC(c1ccc(F)cc1)N1CCN(Cc2nccn2C)CC1 (stereo unspecified) | -25.7
14 | CCCOCC(=O)NS(=O)(=O)c1ccc2c(c1)OCCCO2 | -5.67
15 | CCCc1nc(NCc2c(C)nn(CCC)c2C)c2cnn(C)c2n1 | 9.66
16 | CC(C)CN1C(=O)C2(CCN(Cc3nccs3)C2)c2ccccc21 (stereo unspecified) | 0.371
17 | Cc1cc(CC(C)NC(=O)Cc2cc(F)ccc2C)[nH]n1 (stereo unspecified) | -42.9
18 | CC(C)OCCCNC(=O)c1c(-n2cnnn2)sc2c1CCCC2 | 11.9
19 | CCn1c(CN2CCCC2)nnc1C1CCN(Cc2cc(C)no2)CC1 | 3.6
20 | CN1CCN(C(=O)CCn2nnc3ccccc32)CC(C(N)=O)C1 (stereo unspecified) | 2.24
21 | O=C(N[C@H]1COC[C@@H]1N1CCCC1)c1csc(-c2cccs2)n1 | 9.71
22 | CC(C)OCCCNC(=O)CN1CCN(c2nccs2)CC1 | 3.44
23 | CSc1cccc(CN2CCC(CCC(=O)Nc3ccccc3)CC2)c1 | -2.48

Row | Structure (SMILES) | cytotoxicity at 10 µM [%]
24 | O=C(Cc1ccccn1)N1CCc2ncnc(N3CCCC3)c2CC1 | -2.13
25 | COCCNC(=O)c1cc(-c2ccc3c(c2)CCO3)n[nH]1 | 0.843
26 | O=C1CCC2(CCCN(C(=O)c3cscn3)C2)CN1CCc1c[nH]cn1 (stereo unspecified) | -13
27 | O=C(NC1(c2nnn(CCO)n2)CCCC1)c1ccccc1 | 14.8
28 | CCOc1nnc(CN2CCOC(CNc3cccnn3)C2)s1 (stereo unspecified) | 1.82
29 | Cc1ccccc1-n1cc(C2=CCN(CCn3cc[nH]c3=O)CC2)cn1 | 16.5
30 | CCSc1cc(C(=O)N(CC(F)F)C(C)C)ccn1 | 4.64
31 | O=C(C1CCC1)N1CC[C@H](O)[C@@H]1Cc1cccnc1 | -105
32 | CNc1nc(C(=O)N2CCC3(CCCN(CC4CC4)C3=O)C2)cs1 (stereo unspecified) | 5.33
33 | COC(=O)[C@@H]1C[C@@H](NC(=O)CN2C(=O)N(C)Cc3ccccc32)CN1C | -2.62
34 | Cn1cnc2c1CCN(CCCS(=O)(=O)c1ccccc1)C2 | -7.54
35 | COC(=O)C1CN(Cc2ccn(-c3ccc(F)cc3)n2)C[C@@H](C)O1 (stereo partly specified) | -4.52
36 | CCc1noc(CS(=O)(=O)Cc2ccccc2C)n1 | 16.8
37 | Cc1c(NC(=O)NCCO)cccc1OC1CCCC1 | -2.25
38 | CCOCCOc1ccccc1C(=O)N1C[C@H](C2CC2)[C@@H](N)C1 | -0.332
39 | NC(C(=O)N1CCSc2ccccc2C1)c1ccccc1 (stereo unspecified) | 4.59
40 | O=C(CCc1ccc(=O)[nH]n1)N1CCCC(COc2ccc(F)cc2)C1 (stereo unspecified) | 1.9
41 | CCOCC(O)CN1CCN(C(=O)c2cnc3n[nH]c(C)c3c2)CC1 (stereo unspecified) | -7.69
42 | Cc1cc(Nc2nc(C)cc(C)n2)cc(C2CCCN2)n1 (stereo unspecified) | 0.407
43 | CCc1ccc(C(=O)N2CC(C(=O)NC(C)C)C3(CCOCC3)C2)cc1 (stereo unspecified) | 3.65
44 | CCN1CCC2(CCN(c3ncccn3)CC2)C1=O | 1.26
45 | Cc1cc(C)n(CC(C)NC2CCN(Cc3cccc(O)c3)CC2)n1 (stereo unspecified) | -2.01
46 | Cc1cc(=O)n(CCNC(=O)c2ccccc2Cl)cn1 | -5.07

Row | Structure (SMILES) | cytotoxicity at 10 µM [%]
47 | Cn1nccc1C(=O)N1CC[C@]2(C[C@H](OCc3ccccn3)CO2)C1 | -80.6
48 | CC(Cc1ccco1)NC(=O)Nc1ccc(N(C)C)nc1 (stereo unspecified) | -7.22
49 | Cc1ccc2c(n1)N(CCn1cccn1)CCN(CC1CC1)C2 | 8.83
50 | O=C(N1CCC(Oc2ccncc2)C1)C1(c2cccc(F)c2)CC1 (stereo unspecified) | -6.52
51 | CCN1CCCc2cc(-c3cncn3C(C)CN3CCOCC3)ccc21 (stereo unspecified) | 12.6
52 | COc1ccc(C(=O)N2CCC(Oc3cccc(C)c3)(C(=O)O)CC2)o1 | 9.24
53 | COc1cc(CN2CCCC23CCN(c2ccccn2)CC3)ccc1F | -11.5
54 | CC(C)c1nc(CC(=O)N2CCCC(n3cncn3)C2)cs1 (stereo unspecified) | -8.24
55 | Cc1noc(C)c1CN(C)C(C)c1cccs1 (stereo unspecified) | -3.11
56 | O=C(Cc1cccc(F)c1)N1C[C@H]2CN(Cc3cccnc3)C[C@H]2C1 | 0.0515
57 | NS(=O)(=O)c1cnc(NCC2(c3ccccc3)CCC2)s1 | -4.88
58 | CC(C)c1nnc(N2C[C@H]3CC[C@@H](C2)N(CC2CCC2)C3)s1 | -7.38
59 | Cc1oc(-c2ccco2)nc1CC(=O)N1CCN(CC(C)(C)O)CC1 | 0.626
60 | CS(=O)(=O)NC(=O)c1cnc2c(cnn2C2CCCC2)c1 | 8.18
61 | COC(=O)c1ccccc1NC(=O)c1c(C)cn(C)c1CC(=O)O | -6.14
62 | CC(C)CCn1ccc(NC(=O)N2CCCC2C(C)(C)O)n1 (stereo unspecified) | 5.07
63 | Cn1ncc(N2CCC(CNC(=O)[C@@H](N)C3CCCCC3)CC2)cc1=O | 12.7
64 | Cc1cc(C(=O)NC2CCc3c(ccc(=O)n3CC3CC3)C2)no1 (stereo unspecified) | 2.62
65 | Cc1ccccc1S(=O)(=O)Cc1nsc(N(C)C)n1 | -4.45
66 | O=C(Nc1nncs1)N1CCCN(C2CCCCC2)CC1 | 1.48
67 | CC(C)Nc1ncnc2c1CCN(C(=O)CC1CCCC1)CC2 | -81.5
68 | CCc1nc(C2CCCN(C(=O)c3ccccc3O)C2)no1 (stereo unspecified) | -7.39
69 | CC(=O)N1CCc2cc(C(=O)O)c(-c3ccsc3)nc2CC1 | 13.8

Row | Structure (SMILES) | cytotoxicity at 10 µM [%]
70 | CN(C)C(=O)COCC1CN(CC2CCOCC2)Cc2ncn(C)c21 (stereo unspecified) | 1.03
71 | Cc1ccc(S(=O)(=O)N2CCOCC2C#N)c(F)c1 (stereo unspecified) | 9.78
72 | O=C(O)[C@@H]1CN(Cc2cc3c(cc2Cl)OCO3)C[C@H]1C1CC1 | 0.0851
73 | Cc1c(NC(=O)NC(C)CCO)cccc1OC1CCCC1 (stereo unspecified) | -7.18
74 | Cc1cccc(N2CCN(CCNC(=O)C(C)n3cncn3)CC2)c1 (stereo unspecified) | -1.91
75 | COc1cc2[nH]c(=O)c(CN3CCC[C@@H]3C(N)=O)cc2c(OC)c1OC | -6.84
76 | Cn1c(C(F)(F)F)nn(CCNC(=O)Nc2ccccc2Cl)c1=O | 13.4
77 | COCc1cc(CN(C)C(=O)CCC(=O)Nc2cc(C)ccc2F)n[nH]1 | -14.5
78 | O=C(CS(=O)(=O)CC1CCCCC1)NC1CCCCNC1=O (stereo unspecified) | -10.6
79 | Cc1cnn(CC2CCCN2C(=O)CCc2c(C)nc(C)[nH]c2=O)c1 (stereo unspecified) | -2.79
80 | COc1cccc(N2C(=O)CC3(CCNCC3)C2=O)c1 | 2.67
81 | CC(C)CO[C@@H]1CC[C@H]2[C@H]1OCCN2S(=O)(=O)C1CC1 | 4.04
82 | CC(=O)N1CCC2(CC1)CN(C(=O)c1cccc3[nH]ccc13)C2 | -121
83 | CCCC(=O)N(CCCN1CCOCC1)c1nc2c(C)c(C)ccc2s1 | -12.6
84 | Cc1ccncc1C(=O)N1C[C@H]2CN(CC3CCC3)C[C@@]2(C(=O)O)C1 | -5.73
85 | O=C(c1cnc2[nH]c(=O)[nH]c(=O)c2c1)N1CCCC1C1CCCC1 (stereo unspecified) | 6.22
86 | c1ccc2sc(NCC3(N4CCOCC4)CCSC3)nc2c1 (stereo unspecified) | 0.375
87 | Fc1ccc(C(NCc2nnc(-c3ccco3)o2)C2CCC2)cc1 (stereo unspecified) | -36.3
88 | CCS(=O)(=O)Nc1ccn(Cc2c(F)cccc2Cl)n1 | 7.77
89 | Cc1cncc(C2CCCN(C(=O)c3scnc3C)C2)n1 (stereo unspecified) | -2.19
90 | CCOC(=O)c1sc2ccsc2c1CNC(=O)C(C)(C)C#N | -4.42
91 | CC(CS(C)(=O)=O)N(C(=O)Nc1ccc(F)cc1F)C1CC1 (stereo unspecified) | 4.08
92 | COc1cc(OC)cc(C(=O)NCc2nn(C)c3c2COCC3)c1 | 6.17

Row | Structure (SMILES) | cytotoxicity at 10 µM [%]
93 | CC(NCCc1nccn1Cc1ccccc1)c1cccs1 (stereo unspecified) | 3.68
94 | Cc1nn(C)c(N(C)C)c1CNCc1ccc(Cn2cncn2)cc1 | -6.94
95 | c1ccc(CN2CCn3c(Cn4cncn4)cnc3C2)nc1 | -70.7
96 | Cc1cnn(CCNCc2nc(-c3ccccn3)no2)c1 | -8
97 | CC(NC(=O)NCc1cccc(CN2CCCC2)c1)c1nccs1 (stereo unspecified) | -7.43
98 | CN(C)C(=O)N1C[C@@H]2COC[C@]2(CNS(C)(=O)=O)C1 | -1.47
99 | COc1ccc(C(NCc2ccc(C#N)cc2)C2CC2)cc1 (stereo unspecified) | 7.18
100 | CCC(=O)N(C)CC(=O)Nc1ccc(Br)cn1 | 7.48
101 | O=C(Nc1ccc(N2CCOCC2)nc1)N1CCc2sccc2C1 | -2.26
102 | COc1ccc(C(=O)NC2CC2)c(OC2CCN(C(C)CO)CC2)c1 (stereo unspecified) | -7.71
103 | CCNC(=O)C1CCN(Cc2ccc(C(=O)Nc3nnc(C)s3)cc2)C1 (stereo unspecified) | -0.834
104 | CCOC(=O)CC(NC(=O)c1cn(Cc2ccccc2F)nn1)C(C)C (stereo unspecified) | -0.99
105 | COc1cccc([C@@H]2CN(C(=O)c3ccc(C)cc3O)C[C@H]2C(=O)O)c1 | 6.49
106 | CCCC(C)Sc1nnnn1C1CCOCC1 (stereo unspecified) | 2.3
107 | CN(C)C(=O)C1CN(Cc2ccc(C#N)cc2F)c2ccccc2O1 (stereo unspecified) | 7.14
108 | CN(CCC(=O)N1CCc2sccc2C1)Cc1cc(Br)cs1 | -14.8
109 | O=C(Nc1ccccc1)C1CN(C(=O)c2cccs2)CC12CCOCC2 (stereo unspecified) | -2.13
110 | CSc1nccc(NCc2cc3n(n2)CCCN(C(=O)C2CCC2)C3)n1 | -118
111 | CC(C)COC(=O)N1CC(=O)N(CCCc2ccccc2)CC(O)C1 (stereo unspecified) | 0.853
